In PMC4326595 (Molecular cancer therapeutics, 2014):
pIC50: −log10 of the molar value.

How the values were obtained:
Experiment in all cases: HDAC-Glo I/II luminescent assay
Format in all cases: biochemical
[1] = target: HDAC 2 (Homo sapiens, UniProt Q92769)
Outline: (§1)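 Recombinant human enzymes: HDAC1 C-terminal GST, HDAC2/8/10 C-terminal His, HDAC6 N-terminal GST, HDAC3 as NCOR1 complex; each at a level in the lower linear titration range giving similar signal. Test compound, 15-point 3-fold dilutions (DMSO), pre-incubated with enzyme 20–30 min, room temperature; HDAC-Glo I/II detection reagent added, luminescence read after 20 min. Quadruplicate wells; IC50 values determined.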

[2] = target: T1, HDAC 8 (Homo sapiens, UniProt Q9BY41)
T1 sequence (Q9BY41 1-377): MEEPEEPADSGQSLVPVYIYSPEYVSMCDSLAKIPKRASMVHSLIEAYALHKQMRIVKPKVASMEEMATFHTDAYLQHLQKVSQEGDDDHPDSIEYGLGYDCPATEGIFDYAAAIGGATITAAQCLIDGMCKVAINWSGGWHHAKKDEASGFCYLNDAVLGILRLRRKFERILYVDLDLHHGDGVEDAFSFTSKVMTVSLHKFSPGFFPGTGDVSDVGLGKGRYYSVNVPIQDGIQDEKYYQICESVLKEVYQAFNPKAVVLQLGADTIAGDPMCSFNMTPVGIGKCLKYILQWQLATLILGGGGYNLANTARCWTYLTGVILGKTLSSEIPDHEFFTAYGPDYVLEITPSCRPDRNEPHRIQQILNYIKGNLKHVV
Outline: as §1

[3] = target: HDAC 3/NCOR1 (Homo sapiens, UniProt O15379)
HDAC 3/NCOR1, sequence (O15379 whole entry): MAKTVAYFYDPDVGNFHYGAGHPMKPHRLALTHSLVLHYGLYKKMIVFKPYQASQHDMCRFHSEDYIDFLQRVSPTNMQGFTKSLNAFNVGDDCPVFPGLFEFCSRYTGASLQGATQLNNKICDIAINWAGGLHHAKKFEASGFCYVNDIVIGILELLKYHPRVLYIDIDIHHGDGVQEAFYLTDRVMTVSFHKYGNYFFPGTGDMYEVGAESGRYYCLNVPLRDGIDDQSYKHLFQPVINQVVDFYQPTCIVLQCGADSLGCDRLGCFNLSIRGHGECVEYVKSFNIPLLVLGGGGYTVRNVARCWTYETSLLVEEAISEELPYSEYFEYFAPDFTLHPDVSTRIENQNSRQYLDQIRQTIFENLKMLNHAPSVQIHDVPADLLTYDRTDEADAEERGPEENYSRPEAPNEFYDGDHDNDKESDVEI
HDAC 3/NCOR1, sequence (O75376 whole entry partner): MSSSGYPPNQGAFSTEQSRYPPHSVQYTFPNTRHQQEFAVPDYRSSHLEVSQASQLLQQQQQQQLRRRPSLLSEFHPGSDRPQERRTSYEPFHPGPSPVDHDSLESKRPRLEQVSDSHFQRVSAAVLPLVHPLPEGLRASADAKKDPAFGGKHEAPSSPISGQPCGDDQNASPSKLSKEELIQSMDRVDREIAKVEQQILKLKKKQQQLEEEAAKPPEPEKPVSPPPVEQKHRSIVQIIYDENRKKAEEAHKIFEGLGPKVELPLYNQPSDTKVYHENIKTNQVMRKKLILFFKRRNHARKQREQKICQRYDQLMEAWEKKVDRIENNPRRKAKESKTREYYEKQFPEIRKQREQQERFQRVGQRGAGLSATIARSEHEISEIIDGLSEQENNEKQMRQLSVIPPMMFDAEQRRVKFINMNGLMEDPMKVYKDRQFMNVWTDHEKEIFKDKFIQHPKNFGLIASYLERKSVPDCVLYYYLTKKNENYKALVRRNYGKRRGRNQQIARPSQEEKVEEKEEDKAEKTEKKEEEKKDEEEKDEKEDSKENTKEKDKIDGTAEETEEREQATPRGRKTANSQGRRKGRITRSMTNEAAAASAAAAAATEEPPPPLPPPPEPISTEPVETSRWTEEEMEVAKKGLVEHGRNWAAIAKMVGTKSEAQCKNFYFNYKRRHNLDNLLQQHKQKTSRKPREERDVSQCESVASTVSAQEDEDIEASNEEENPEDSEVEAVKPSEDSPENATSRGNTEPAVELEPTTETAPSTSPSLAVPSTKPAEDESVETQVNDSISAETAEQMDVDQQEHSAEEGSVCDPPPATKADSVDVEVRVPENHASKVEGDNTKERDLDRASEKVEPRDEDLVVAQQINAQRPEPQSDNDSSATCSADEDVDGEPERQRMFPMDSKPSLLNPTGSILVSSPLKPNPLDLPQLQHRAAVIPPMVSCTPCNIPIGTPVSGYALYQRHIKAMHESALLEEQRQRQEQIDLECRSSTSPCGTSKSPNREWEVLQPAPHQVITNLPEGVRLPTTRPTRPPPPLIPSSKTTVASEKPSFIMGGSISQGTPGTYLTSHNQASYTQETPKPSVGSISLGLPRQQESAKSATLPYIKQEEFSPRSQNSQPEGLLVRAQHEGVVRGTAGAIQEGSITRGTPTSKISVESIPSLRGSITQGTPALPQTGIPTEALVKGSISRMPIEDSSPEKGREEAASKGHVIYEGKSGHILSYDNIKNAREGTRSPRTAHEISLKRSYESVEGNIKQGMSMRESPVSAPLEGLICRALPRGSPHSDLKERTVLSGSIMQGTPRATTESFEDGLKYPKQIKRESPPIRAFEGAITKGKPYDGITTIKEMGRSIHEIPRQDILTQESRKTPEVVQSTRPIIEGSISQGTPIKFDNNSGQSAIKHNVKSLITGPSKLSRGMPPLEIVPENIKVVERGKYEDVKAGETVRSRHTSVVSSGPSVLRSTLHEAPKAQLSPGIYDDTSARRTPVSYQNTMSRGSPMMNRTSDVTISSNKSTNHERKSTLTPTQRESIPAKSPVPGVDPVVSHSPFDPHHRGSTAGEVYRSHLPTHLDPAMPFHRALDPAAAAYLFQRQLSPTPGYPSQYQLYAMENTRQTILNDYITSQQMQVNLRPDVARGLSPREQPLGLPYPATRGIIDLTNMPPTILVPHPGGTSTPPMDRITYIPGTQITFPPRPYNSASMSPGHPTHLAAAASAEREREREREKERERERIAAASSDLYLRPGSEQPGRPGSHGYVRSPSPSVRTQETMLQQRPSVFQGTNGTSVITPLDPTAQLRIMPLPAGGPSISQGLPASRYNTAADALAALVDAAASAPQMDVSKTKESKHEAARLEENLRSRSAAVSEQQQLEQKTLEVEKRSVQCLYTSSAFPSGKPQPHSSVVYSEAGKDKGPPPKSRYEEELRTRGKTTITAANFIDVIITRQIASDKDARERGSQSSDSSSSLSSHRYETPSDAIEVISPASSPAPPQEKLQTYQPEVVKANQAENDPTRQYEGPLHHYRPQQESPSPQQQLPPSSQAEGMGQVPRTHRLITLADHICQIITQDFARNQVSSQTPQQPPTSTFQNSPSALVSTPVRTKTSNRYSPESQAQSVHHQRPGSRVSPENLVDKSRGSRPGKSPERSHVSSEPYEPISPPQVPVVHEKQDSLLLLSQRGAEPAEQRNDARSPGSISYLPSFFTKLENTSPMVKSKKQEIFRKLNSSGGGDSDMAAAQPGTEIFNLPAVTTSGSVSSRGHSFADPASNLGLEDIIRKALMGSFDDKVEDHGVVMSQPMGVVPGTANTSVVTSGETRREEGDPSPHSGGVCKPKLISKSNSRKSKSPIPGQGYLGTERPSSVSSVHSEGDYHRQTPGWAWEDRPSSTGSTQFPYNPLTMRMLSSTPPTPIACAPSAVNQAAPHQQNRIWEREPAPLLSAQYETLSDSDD
Outline: as §1

[4] = target: T2, HDAC 6 (Homo sapiens, UniProt Q9UBN7)
T2 sequence (Q9UBN7 1-1215): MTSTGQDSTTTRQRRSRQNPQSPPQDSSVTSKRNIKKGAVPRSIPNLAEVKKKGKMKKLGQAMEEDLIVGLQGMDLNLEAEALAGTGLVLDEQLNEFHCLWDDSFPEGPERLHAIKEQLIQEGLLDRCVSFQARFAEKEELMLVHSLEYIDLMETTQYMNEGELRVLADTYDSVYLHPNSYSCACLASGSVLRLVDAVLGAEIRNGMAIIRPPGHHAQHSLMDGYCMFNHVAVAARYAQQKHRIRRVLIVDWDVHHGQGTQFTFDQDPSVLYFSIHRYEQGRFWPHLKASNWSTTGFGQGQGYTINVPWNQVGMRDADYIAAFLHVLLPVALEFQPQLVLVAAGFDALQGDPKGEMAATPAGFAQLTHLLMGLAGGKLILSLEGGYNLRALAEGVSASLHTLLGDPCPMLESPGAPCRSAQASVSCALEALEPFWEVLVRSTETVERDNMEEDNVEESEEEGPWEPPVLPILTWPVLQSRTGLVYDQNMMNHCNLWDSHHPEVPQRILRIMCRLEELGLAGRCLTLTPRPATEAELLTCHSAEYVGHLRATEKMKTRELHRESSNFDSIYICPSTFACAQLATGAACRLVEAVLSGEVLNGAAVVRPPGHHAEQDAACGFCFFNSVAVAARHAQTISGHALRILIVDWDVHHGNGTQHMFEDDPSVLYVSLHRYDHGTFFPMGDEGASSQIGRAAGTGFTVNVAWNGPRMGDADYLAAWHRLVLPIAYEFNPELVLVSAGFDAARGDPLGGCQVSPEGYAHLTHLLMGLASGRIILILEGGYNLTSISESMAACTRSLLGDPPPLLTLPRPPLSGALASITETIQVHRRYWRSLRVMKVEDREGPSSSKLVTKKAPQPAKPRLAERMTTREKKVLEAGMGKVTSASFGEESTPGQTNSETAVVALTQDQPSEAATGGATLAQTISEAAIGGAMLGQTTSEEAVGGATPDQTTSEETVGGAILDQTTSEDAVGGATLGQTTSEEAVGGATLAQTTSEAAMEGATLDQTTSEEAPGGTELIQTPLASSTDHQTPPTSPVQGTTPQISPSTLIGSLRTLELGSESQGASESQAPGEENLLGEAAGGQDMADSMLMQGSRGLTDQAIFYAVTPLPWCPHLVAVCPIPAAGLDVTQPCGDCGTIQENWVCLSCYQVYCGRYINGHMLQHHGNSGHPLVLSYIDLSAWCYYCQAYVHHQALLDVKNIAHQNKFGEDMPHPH
Outline: as §1

[5] = target: T3, HDAC 10 (Homo sapiens, UniProt Q969S8)
T3 sequence (Q969S8 1-669): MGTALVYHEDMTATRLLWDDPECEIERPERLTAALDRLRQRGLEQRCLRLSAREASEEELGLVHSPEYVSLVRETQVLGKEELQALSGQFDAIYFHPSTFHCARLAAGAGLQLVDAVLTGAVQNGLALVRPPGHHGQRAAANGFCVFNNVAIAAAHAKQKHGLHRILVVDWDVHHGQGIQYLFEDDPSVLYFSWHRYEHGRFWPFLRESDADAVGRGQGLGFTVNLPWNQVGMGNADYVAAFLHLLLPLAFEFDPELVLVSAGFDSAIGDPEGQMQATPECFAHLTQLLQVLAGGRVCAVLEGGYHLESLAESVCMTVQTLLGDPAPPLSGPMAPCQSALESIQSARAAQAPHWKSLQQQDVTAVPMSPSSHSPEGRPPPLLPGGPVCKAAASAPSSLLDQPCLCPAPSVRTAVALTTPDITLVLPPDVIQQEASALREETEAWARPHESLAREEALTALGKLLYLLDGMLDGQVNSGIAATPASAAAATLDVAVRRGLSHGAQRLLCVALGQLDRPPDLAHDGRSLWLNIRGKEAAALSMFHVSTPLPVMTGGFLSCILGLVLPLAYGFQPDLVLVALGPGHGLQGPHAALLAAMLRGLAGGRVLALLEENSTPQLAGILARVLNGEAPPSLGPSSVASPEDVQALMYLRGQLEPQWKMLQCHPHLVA
Outline: as §1

[6] = target: HDAC 1 (Homo sapiens, UniProt Q13547)
HDAC 1, sequence (Q13547 whole entry): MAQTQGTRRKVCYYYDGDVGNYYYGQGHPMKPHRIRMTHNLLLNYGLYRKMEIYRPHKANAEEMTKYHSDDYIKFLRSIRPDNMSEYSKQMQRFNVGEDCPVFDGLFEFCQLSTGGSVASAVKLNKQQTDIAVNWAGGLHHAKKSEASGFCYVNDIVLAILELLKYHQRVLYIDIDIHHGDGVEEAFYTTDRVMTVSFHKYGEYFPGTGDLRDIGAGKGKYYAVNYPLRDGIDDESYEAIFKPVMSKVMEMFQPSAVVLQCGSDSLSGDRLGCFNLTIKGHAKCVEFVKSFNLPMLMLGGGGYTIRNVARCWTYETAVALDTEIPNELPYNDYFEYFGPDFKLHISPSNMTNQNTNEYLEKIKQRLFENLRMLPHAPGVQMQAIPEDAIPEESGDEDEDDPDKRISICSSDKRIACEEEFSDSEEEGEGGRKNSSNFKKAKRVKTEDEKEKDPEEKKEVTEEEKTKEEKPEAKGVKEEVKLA
Outline: as §1

HDAC 2, sequence (Q92769 whole entry): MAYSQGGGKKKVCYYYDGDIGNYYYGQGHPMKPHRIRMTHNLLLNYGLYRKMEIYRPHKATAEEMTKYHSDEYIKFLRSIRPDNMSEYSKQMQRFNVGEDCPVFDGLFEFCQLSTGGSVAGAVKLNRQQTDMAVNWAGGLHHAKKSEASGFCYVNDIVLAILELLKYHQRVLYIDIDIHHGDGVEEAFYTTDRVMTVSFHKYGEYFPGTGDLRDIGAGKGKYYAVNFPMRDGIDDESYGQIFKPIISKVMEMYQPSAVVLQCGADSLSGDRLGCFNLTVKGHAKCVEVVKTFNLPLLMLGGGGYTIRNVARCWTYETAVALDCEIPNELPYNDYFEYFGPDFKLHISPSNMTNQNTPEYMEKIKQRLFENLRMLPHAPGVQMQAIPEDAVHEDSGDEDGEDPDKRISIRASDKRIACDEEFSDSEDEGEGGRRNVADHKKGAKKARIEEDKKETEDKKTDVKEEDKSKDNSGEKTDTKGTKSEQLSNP

Q: With `COc1ccc(C=NNC(=O)CCCCCCC(=O)NO)cc1` [AB3] as the molecule, how does the pIC50 [1] read?
A: 8.51

Q: And the pIC50 [2]?
A: 7.22

Q: What about the pIC50 [3] of the same molecule?
A: 8.74

Q: And the pIC50 [4]?
A: 7.45

Q: What about the pIC50 [5] of the same molecule?
A: 7.96

Q: What about the pIC50 [6] of the same molecule?
A: 8.64
